Data as given in ChEMBL document CHEMBL5131563, “Accelerated Identification of Cell Active KRAS Inhibitory Macrocyclic Peptides using Mixture Libraries and Automated Ligand Identification System (ALIS) Technology” (J Med Chem, 2022).
*1 amine or outer side, *2 acyl side, *3 side chain or, on linkers, in order; H or OH if unused. Where a SMILES comes first, the peptide text is derived from it. Bridges are numbered along the chain shown (N, C = ends). [ ]: non-standard residue; d: D form. Pro(trans-3-OAllyl) = C=CCO[C@H]1CCN[C@@H]1C(=O)O; X2 = O=C([C@@H]1[C@H]2CC[C@H](C2)N1[*:1])[*:2]; Ala(4-thiazolyl) = N[C@@H](Cc1cscn1)C(=O)O; Bip = N[C@@H](Cc1ccc(-c2ccccc2)cc1)C(=O)O; Dip = N[C@H](C(=O)O)C(c1ccccc1)c1ccccc1; Ala(cPent) = N[C@@H](CC1CCCC1)C(=O)O; Cha = N[C@@H](CC1CCCCC1)C(=O)O; Cba = N[C@@H](CC1CCC1)C(=O)O; hLeu = CC(C)CC[C@H](N)C(=O)O; Nle = CCCC[C@H](N)C(=O)O; Dab = NCC[C@H](N)C(=O)O; Nva = CCC[C@H](N)C(=O)O

Assays:
GTPase KRas = GTPase KRas (Homo sapiens, UniProt P01116, G12D); assay: Inhibition of recombinant biotinylated KRAS G12D mutant (unknown origin) assessed as inhibition of SOS-catalyzed nucleotide exchange preincubated for 60 mins followed by addition of human SOS protein and unlabeled GTP and measured after 60 mins by TR-FRET analysis
In short: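 Biotinylated KRAS G12D was treated in EDTA buffer (1 h, RT), then loaded at 90 nM with 900 nM Bodipy-GDP and 15 nM Tb-streptavidin in Mg2+ buffer, HEPES pH 7.5 (6 h, RT). It was used at 1.5 nM assay solution with a 10-point, 3-fold DMSO compound series for 60 min at RT. A solution of 120 nM human SOS plus GTP was added for 60 min. The read-out was TR-FRET at 520/495 nm, normalized to DMSO and saturating-inhibitor controls, with a 4-parameter fit.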

[1] = Stability in human HeLa cell homogenate assessed as half life by LC-MS/MS analysis; type: ADME, cell-based
In short: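 HeLa cells suspended at 1 × 10^6 cells/mL, probe-sonicated on ice until homogeneous, stored frozen at –20 °C. Peptides incubated with homogenate (1 × 10^6 cells/mL equivalent); peptide loss over time quantified by LC-MS/MS to derive t1/2.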

Chain of GTPase KRas (P01116 whole entry G12D): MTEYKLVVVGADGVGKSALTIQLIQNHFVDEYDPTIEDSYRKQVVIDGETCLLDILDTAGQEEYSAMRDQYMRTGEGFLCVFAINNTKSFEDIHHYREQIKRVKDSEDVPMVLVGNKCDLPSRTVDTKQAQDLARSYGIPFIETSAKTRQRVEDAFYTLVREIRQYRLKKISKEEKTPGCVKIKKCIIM

Structure (SMILES)	IC50 (GTPase KRas) [nM]	half-life [1] [min]
CC[C@H](C)[C@@H]1NC(=O)[C@H](Cc2ccc(O)cc2)NC(=O)[C@H](CC(C)C)NC(=O)[C@@H]2CCCN2C(=O)[C@@H](NC(=O)[C@H](CCCNC(=N)N)NC(=O)[C@H](CCCNC(=N)N)NC(C)=O)CSSC[C@@H](C(=O)N[C@@H](CCCNC(=N)N)C(=O)N[C@@H](CCCNC(=N)N)C(N)=O)NC(=O)[C@H](C(C)C)NC(=O)[C@@H]2CCCN2C(=O)[C@H](CC(=O)O)NC(=O)[C@H](Cc2cc(F)c(F)c(F)c2)NC(=O)[C@H](CO)NC1=O	193	18
CC[C@H](C)[C@@H]1NC(=O)[C@H](Cc2ccc(O)cc2)NC(=O)[C@H](CC(C)C)NC(=O)[C@@H]2CCCN2C(=O)[C@@H](NC(=O)[C@H](CCCNC(=N)N)NC(=O)[C@H](CCCNC(=N)N)NC(C)=O)CSSC[C@@H](C(=O)N[C@@H](CCCNC(=N)N)C(=O)N[C@@H](CCCNC(=N)N)C(N)=O)NC(=O)[C@H](C(C)C)NC(=O)[C@@H]2CCCN2C(=O)[C@H](CC(=O)O)NC(=O)[C@H](C(c2ccccc2)c2ccccc2)NC(=O)[C@H](CO)NC1=O	251	30
CC[C@H](C)[C@@H]1NC(=O)[C@H](Cc2ccc(O)cc2)NC(=O)[C@H](CC(C)C)NC(=O)[C@@H]2CCCN2C(=O)[C@@H](NC(=O)[C@H](CCCNC(=N)N)NC(=O)[C@H](CCCNC(=N)N)NC(C)=O)CSSC[C@@H](C(=O)N[C@@H](CCCNC(=N)N)C(=O)N[C@@H](CCCNC(=N)N)C(N)=O)NC(=O)[C@H](C(C)C)NC(=O)[C@@H]2CCCN2C(=O)[C@H](CC(=O)O)NC(=O)[C@H](CC2CCCCC2)NC(=O)[C@H](CO)NC1=O	1470	15
CC[C@H](C)[C@@H]1NC(=O)[C@H](Cc2ccc(O)cc2)NC(=O)[C@H](CC(C)C)NC(=O)[C@@H]2CCCN2C(=O)[C@@H](NC(=O)[C@H](CCCNC(=N)N)NC(=O)[C@H](CCCNC(=N)N)NC(C)=O)CSSC[C@@H](C(=O)N[C@@H](CCCNC(=N)N)C(=O)N[C@@H](CCCNC(=N)N)C(N)=O)NC(=O)[C@H](C(C)C)NC(=O)[C@@H]2CCCN2C(=O)[C@H](CC(=O)O)NC(=O)[C@H](Cc2ccc(O)cc2)NC(=O)[C@H](CO)NC1=O (Ac-RRCPLYISYDPVCRR-NH2; disulfide 3-13)	54	23
CC[C@H](C)[C@@H]1NC(=O)[C@H](Cc2ccc(O)cc2)NC(=O)[C@H](CC(C)C)NC(=O)[C@@H]2CCCN2C(=O)[C@@H](NC(=O)[C@H](CCCNC(=N)N)NC(=O)[C@H](CCCNC(=N)N)NC(C)=O)CSSC[C@@H](C(=O)N[C@@H](CCCNC(=N)N)C(=O)N[C@@H](CCCNC(=N)N)C(N)=O)NC(=O)[C@H](C(C)C)NC(=O)[C@@H]2CCCN2C(=O)[C@H](CC(=O)O)NC(=O)[C@H](Cc2ccc(O)cc2)NC(=O)[C@H](Cc2cscn2)NC1=O (Ac-RRCPLYI[Ala(4-thiazolyl)]YDPVCRR-NH2; disulfide 3-13)	2270	22
CC[C@H](C)[C@@H]1NC(=O)[C@H](Cc2ccc(O)cc2)NC(=O)[C@H](CC(C)C)NC(=O)[C@@H]2CCCN2C(=O)[C@@H](NC(=O)[C@H](CCCNC(=N)N)NC(=O)[C@H](CCCNC(=N)N)NC(C)=O)CSSC[C@@H](C(=O)N[C@@H](CCCNC(=N)N)C(=O)N[C@@H](CCCNC(=N)N)C(N)=O)NC(=O)[C@H](C(C)C)NC(=O)[C@@H]2CCCN2C(=O)[C@H](CC(=O)O)NC(=O)[C@H](C(c2ccccc2)c2ccccc2)NC(=O)[C@H](CCN)NC1=O (Ac-RRCPLYI[Dab][Dip]DPVCRR-NH2; disulfide 3-13)	> 11100	34
CCCC[C@@H]1NC(=O)[C@H]([C@@H](C)CC)NC(=O)[C@H](Cc2ccc(O)cc2)NC(=O)[C@H](CC(C)C)NC(=O)[C@@H]2CCCN2C(=O)[C@@H](NC(=O)[C@H](CCCNC(=N)N)NC(=O)[C@H](CCCNC(=N)N)NC(C)=O)CSSC[C@@H](C(=O)N[C@@H](CCCNC(=N)N)C(=O)N[C@@H](CCCNC(=N)N)C(N)=O)NC(=O)[C@H](C(C)C)NC(=O)[C@@H]2CCCN2C(=O)[C@H](CC(=O)O)NC(=O)[C@H](Cc2ccc(O)cc2)NC1=O (Ac-RRCPLYI[Nle]YDPVCRR-NH2; disulfide 3-13)	> 11100	25
CCCC[C@@H]1NC(=O)[C@H]([C@@H](C)CC)NC(=O)[C@H](Cc2ccc(O)cc2)NC(=O)[C@H](CC(C)C)NC(=O)[C@@H]2CCCN2C(=O)[C@@H](NC(=O)[C@H](CCCNC(=N)N)NC(=O)[C@H](CCCNC(=N)N)NC(C)=O)CSSC[C@@H](C(=O)N[C@@H](CCCNC(=N)N)C(=O)N[C@@H](CCCNC(=N)N)C(N)=O)NC(=O)[C@H](C(C)C)NC(=O)[C@@H]2CCCN2C(=O)[C@H](CC(=O)O)NC(=O)[C@H](CC2CCCCC2)NC1=O (Ac-RRCPLYI[Nle][Cha]DPVCRR-NH2; disulfide 3-13)	> 11100	26
CC(=O)N[C@@H](CCCNC(=N)N)C(=O)N[C@@H](CCCNC(=N)N)C(=O)N[C@H]1CSSC[C@@H](C(=O)N[C@@H](CCCNC(=N)N)C(=O)N[C@@H](CCCNC(=N)N)C(N)=O)NC(=O)[C@H](C(C)C)NC(=O)[C@@H]2CCCN2C(=O)[C@H](CC(=O)O)NC(=O)[C@H](Cc2ccc(O)cc2)NC(=O)[C@H](CO)NC(=O)[C@H](CC2CCCC2)NC(=O)[C@H](Cc2ccc(O)cc2)NC(=O)[C@H](CC(C)C)NC(=O)[C@@H]2CCCN2C1=O (Ac-RRCPLY[Ala(cPent)]SYDPVCRR-NH2; disulfide 3-13)	> 11100	23
CCC[C@@H]1NC(=O)[C@H](Cc2ccc(O)cc2)NC(=O)[C@H](CC(C)C)NC(=O)[C@@H]2CCCN2C(=O)[C@@H](NC(=O)[C@H](CCCNC(=N)N)NC(=O)[C@H](CCCNC(=N)N)NC(C)=O)CSSC[C@@H](C(=O)N[C@@H](CCCNC(=N)N)C(=O)N[C@@H](CCCNC(=N)N)C(N)=O)NC(=O)[C@H](C(C)C)NC(=O)[C@@H]2CCCN2C(=O)[C@H](CC(=O)O)NC(=O)[C@H](Cc2ccc(O)cc2)NC(=O)[C@H](CO)NC1=O (Ac-RRCPLY[Nva]SYDPVCRR-NH2; disulfide 3-13)	> 11100	19
CC(=O)N[C@@H](CCCNC(=N)N)C(=O)N[C@@H](CCCNC(=N)N)C(=O)N[C@H]1CSSC[C@@H](C(=O)N[C@@H](CCCNC(=N)N)C(=O)N[C@@H](CCCNC(=N)N)C(N)=O)NC(=O)[C@H](C(C)C)NC(=O)[C@@H]2CCCN2C(=O)[C@H](CC(=O)O)NC(=O)[C@H](Cc2ccc(O)cc2)NC(=O)[C@H](CO)NC(=O)[C@H](CCC(C)C)NC(=O)[C@H](Cc2ccc(O)cc2)NC(=O)[C@H](CC(C)C)NC(=O)[C@@H]2CCCN2C1=O (Ac-RRCPLY[hLeu]SYDPVCRR-NH2; disulfide 3-13)	> 11100	28
CC[C@H](C)[C@@H]1NC(=O)[C@H](Cc2ccc(-c3ccccc3)cc2)NC(=O)[C@H](CC(C)C)NC(=O)[C@@H]2CCCN2C(=O)[C@@H](NC(=O)[C@H](CCCNC(=N)N)NC(=O)[C@H](CCCNC(=N)N)NC(C)=O)CSSC[C@@H](C(=O)N[C@@H](CCCNC(=N)N)C(=O)N[C@@H](CCCNC(=N)N)C(N)=O)NC(=O)[C@H](C(C)C)NC(=O)[C@@H]2CCCN2C(=O)[C@H](CC(=O)O)NC(=O)[C@H](Cc2ccc(O)cc2)NC(=O)[C@H](CO)NC1=O (Ac-RRCPL[Bip]ISYDPVCRR-NH2; disulfide 3-13)	7	55
CCC[C@@H]1NC(=O)[C@H](Cc2ccc(-c3ccccc3)cc2)NC(=O)[C@H](CC(C)C)NC(=O)[C@@H]2CCCN2C(=O)[C@@H](NC(=O)[C@H](CCCNC(=N)N)NC(=O)[C@H](CCCNC(=N)N)NC(C)=O)CSSC[C@@H](C(=O)N[C@@H](CCCNC(=N)N)C(=O)N[C@@H](CCCNC(=N)N)C(N)=O)NC(=O)[C@H](C(C)C)NC(=O)[C@@H]2CCCN2C(=O)[C@H](CC(=O)O)NC(=O)[C@H](Cc2ccc(O)cc2)NC(=O)[C@H](CO)NC1=O (Ac-RRCPL[Bip][Nva]SYDPVCRR-NH2; disulfide 3-13)	604	26
CC(=O)N[C@@H](CCCNC(=N)N)C(=O)N[C@@H](CCCNC(=N)N)C(=O)N[C@H]1CSSC[C@@H](C(=O)N[C@@H](CCCNC(=N)N)C(=O)N[C@@H](CCCNC(=N)N)C(N)=O)NC(=O)[C@H](C(C)C)NC(=O)[C@@H]2CCCN2C(=O)[C@H](CC(=O)O)NC(=O)[C@H](Cc2ccc(O)cc2)NC(=O)[C@H](CO)NC(=O)[C@H](CCC(C)C)NC(=O)[C@H](Cc2ccc(-c3ccccc3)cc2)NC(=O)[C@H](CC(C)C)NC(=O)[C@@H]2CCCN2C1=O (Ac-RRCPL[Bip][hLeu]SYDPVCRR-NH2; disulfide 3-13)	> 11100	17
C=CCO[C@H]1CCN2C(=O)[C@@H](NC(=O)[C@H](CCCNC(=N)N)NC(=O)[C@H](CCCNC(=N)N)NC(C)=O)CSSC[C@@H](C(=O)N[C@@H](CCCNC(=N)N)C(=O)N[C@@H](CCCNC(=N)N)C(N)=O)NC(=O)[C@H](C(C)C)NC(=O)[C@@H]3CCCN3C(=O)[C@H](CC(=O)O)NC(=O)[C@H](Cc3ccc(O)cc3)NC(=O)[C@H](CO)NC(=O)[C@H]([C@@H](C)CC)NC(=O)[C@H](Cc3ccc(-c4ccccc4)cc3)NC(=O)[C@H](CC3CCC3)NC(=O)[C@H]12 (Ac-RRC[Pro(trans-3-OAllyl)][Cba][Bip]ISYDPVCRR-NH2; disulfide 3-13)	2	–
CC[C@H](C)[C@@H]1NC(=O)[C@H](Cc2ccc(-c3ccccc3)cc2)NC(=O)[C@H](CC(C)C)NC(=O)[C@@H]2[C@H]3CC[C@H](C3)N2C(=O)[C@@H](NC(=O)[C@H](CCCNC(=N)N)NC(=O)[C@H](CCCNC(=N)N)NC(C)=O)CSSC[C@@H](C(=O)N[C@@H](CCCNC(=N)N)C(=O)N[C@@H](CCCNC(=N)N)C(N)=O)NC(=O)[C@H](C(C)C)NC(=O)[C@@H]2CCCN2C(=O)[C@H](CC(=O)O)NC(=O)[C@H](Cc2ccc(O)cc2)NC(=O)[C@H](CO)NC1=O (Ac-RRC[X2]L[Bip]ISYDPVCRR-NH2; disulfide 3-13)	201	–
